ChEMBL document CHEMBL4038310, “Scaffold Hopping and Optimization of Maleimide Based Porcupine Inhibitors” (J Med Chem, 2017)
In brackets after ≈: the same amount, converted by molar mass.

Tests used:
[1] = Thermodynamic solubility of compound at pH 4; type: physicochemical; conditions: buffer, read-out: Therm_solubility
[2] = Tmax in CD1 mouse at 5 mg/kg administered as single dose via oral gavage after 24 hrs by LC/MS analysis; type: ADME, organism-based; conditions: in vivo
In short: (§1)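 Female CD-1 mice, 6-8 weeks, 26 ± 3 g; single oral gavage dose of 5 mg/kg; three mice per time point. Sampling by cardiac puncture after CO2 euthanasia at pre-dose and from 5 or 10 min up to 24 h into K3EDTA. Plasma was extracted with acetonitrile/formic acid, carbamazepine internal standard, and analysed by LC-MS/MS (ESI+, MRM). Parameters were derived non-compartmentally.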

[3] = Cmax in CD1 mouse at 5 mg/kg administered as single dose via oral gavage after 24 hrs by LC/MS analysis; type: ADME, organism-based; parameters: dose 5 mg/kg, route oral; conditions: in vivo; in short: as §1
[4] = Thermodynamic solubility of compound at pH 7.4; type: physicochemical; conditions: buffer, read-out: Therm_solubility
Mus musculus = assay: Bioavailability in CD1 mouse at 1 mg/kg, iv administered as single dose after 24 hrs by LC/MS analysis; type: ADME, organism-based; conditions: in vivo
In short: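 Female CD-1 mice received a single 1 mg/kg tail-vein dose, with three mice per time point and plasma sampled up to 24 h. Quantitation was by LC-MS/MS against standards in blank mouse plasma. Absolute oral F = (AUC0-inf po/AUC0-inf iv) × (dose iv/dose po) × 100, using the 5 mg/kg oral gavage arm.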

[5] = Cmax in Sprague-Dawley rat at 10 mg/kg, po; type: ADME, organism-based; parameters: dose 10 mg/kg, route oral; conditions: in vivo
In short: (§2)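 Male Sprague Dawley rats received a single oral dose of 10 mg/kg. A plasma concentration-time profile was obtained, and PK parameters were calculated by the non-compartmental method.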

[6] = AUC in Sprague-Dawley rat at 10 mg/kg, po; type: ADME, organism-based; conditions: in vivo; in short: as §2
[7] = Bioavailability in Sprague-Dawley rat plasma at 2 mg/kg, iv; type: ADME, organism-based
In short: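 Male Sprague Dawley rats were given a 2 mg/kg intravenous dose and compared with a 10 mg/kg oral dose. Absolute F = (AUC0-inf po/AUC0-inf iv) × (dose iv/dose po) × 100.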

Structure (SMILES) | solubility thermodynamic [1] | Tmax [2] | Cmax [3] | solubility thermodynamic [4] | other results
Cc1ccc(-c2ccc(NC(=O)CN3CCCC4=C3C(=O)N(C)C4=O)nn2)cn1 | > 194 µg/mL | 10.2 min | 1050 ng/mL | 35.5 µg/mL (≈ 90.5 µM) | –
CN1C(=O)c2cccc(CC(=O)Nc3ccc(-c4nccs4)cc3)c2C1=O | – | – | – | 0.42 µg/mL (≈ 1.11 µM) | –
O=C(CN1CCCC2=C1C(=O)N(C1CC1)C2=O)Nc1ccc(-c2cccnc2)nn1 | 141 µg/mL (≈ 349 µM) | 30 min | 4030 ng/mL | 60 µg/mL (≈ 148 µM) | F (Mus musculus): 100%; Cmax [5]: 17300 ng/mL; AUC [6]: 81200 ng·h/mL; bioavailability [7]: 81%
CN1C(=O)C2=C(C1=O)N(CC(=O)Nc1ccc(-c3ccccc3)cn1)CCC2 | – | – | – | 0.24 µg/mL (≈ 0.638 µM) | –
CN1C(=O)C2=C(C1=O)N(CC(=O)Nc1ccc(-c3cncc(F)c3)nn1)CCC2 | 82 µg/mL (≈ 207 µM) | 120 min | 845 ng/mL | 41 µg/mL (≈ 103 µM) | –
CN1C(=O)C2=C(C1=O)N(CC(=O)Nc1ccc(-c3cccnc3)nn1)CCC2 | 13.9 µg/mL (≈ 36.7 µM) | 120 min | 759 ng/mL | 9.5 µg/mL (≈ 25.1 µM) | –
O=C(CN1CCCC2=C1C(=O)N(C1CC1)C2=O)Nc1ccc(-c2cncc(F)c2)nn1 | 13.8 µg/mL (≈ 32.7 µM) | 30 min | 3290 ng/mL | 14.9 µg/mL (≈ 35.3 µM) | –
CN1C(=O)C2=C(C1=O)N(CC(=O)Nc1ccc(-c3ccccc3)nc1)CCC2 | – | – | – | 0.75 µg/mL (≈ 1.99 µM) | –
Cc1ccc(-c2ccc(NC(=O)CN3CCCC4=C3C(=O)N(C3CC3)C4=O)nn2)cn1 | > 41 µg/mL | 30 min | 1190 ng/mL | 11.1 µg/mL (≈ 26.5 µM) | –
CN1C(=O)C2=C(C1=O)N(CC(=O)Nc1ccc(-c3ccccc3)nn1)CCC2 | – | – | – | 3.34 µg/mL (≈ 8.85 µM) | –
CN1C(=O)C2=C(C1=O)N(CC(=O)Nc1ccc(-c3nccs3)cc1)CCC2 | 1.1 µg/mL (≈ 2.88 µM) | – | – | 1.26 to 1.3 µg/mL (≈ 3.29 to 3.4 µM) | –
CN1C(=O)C2=C(C1=O)N(CC(=O)Nc1ccc(-c3cccnc3)nc1)CCC2 | – | – | – | 13 µg/mL (≈ 34.6 µM) | –
CN1C(=O)C2=C(C1=O)N(CC(=O)Nc1ccc(-c3ccccc3)cc1)CCC2 | – | – | – | 2.1 µg/mL (≈ 5.59 µM) | –
